# Test results published in ChEMBL document CHEMBL3351935, “The synthesis, antimalarial activity and CoMFA analysis of novel aminoalkylated quercetin analogs” (Bioorg Med Chem Lett, 2015).
# Assays:
# [1] = test system: Plasmodium falciparum; assay: Antimalarial activity against chloroquine /mefloquine/pyrimethamine-resistant Plasmodium falciparum C235 by malaria SYBR green 1-based fluorescence (MSF) assay; assay type: functional, organism-based
# [2] = test system: Plasmodium falciparum; assay: Antimalarial activity against chloroquine-resistant/mefloquine-sensitive Plasmodium falciparum W2 by malaria SYBR green 1-based fluorescence (MSF) assay; assay type: functional, organism-based
# [3] = test system: Plasmodium falciparum; assay: Antimalarial activity against chloroquine-sensitive/mefloquine-resistant Plasmodium falciparum D6 by malaria SYBR green 1-based fluorescence (MSF) assay; assay type: functional, organism-based
# [4] = Aqueous solubility of the compound at 1 mM by UV spectroscopic assay; assay type: physicochemical; conditions: buffer
# Outline: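 Modified UV-spectroscopic method on the free base. A 1 mM DMSO stock was diluted to 4, 8, 12, 16 and 20 μM (2% DMSO in water) to build calibration curves. Each compound was suspended in medium to saturation, centrifuged at 8000 rpm for 10 min and filtered. Absorbance was read at 280 nm, 25 °C, and concentration was taken from the calibration best-fit line.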
# [5] = test system: Plasmodium falciparum; assay: Antigametocytocidal activity against Plasmodium falciparum NF54-pfs16-[…] early (1 to 3) gametocyte assessed as viability after 72 hrs by MitoTracker Red CM-H2XRos/micro-plate confocal imaging system; assay type: functional, organism-based; conditions: NF54, 72 h
# [6] = target: Intercellular adhesion molecule 1 (Homo sapiens) (UniProt P05362); assay: Inhibition of human type O erythrocyte ICAM1-mediated Plasmodium falciparum infection with at 50 uM
# Intercellular adhesion molecule 1 (Homo sapiens), sequence (P05362 whole entry): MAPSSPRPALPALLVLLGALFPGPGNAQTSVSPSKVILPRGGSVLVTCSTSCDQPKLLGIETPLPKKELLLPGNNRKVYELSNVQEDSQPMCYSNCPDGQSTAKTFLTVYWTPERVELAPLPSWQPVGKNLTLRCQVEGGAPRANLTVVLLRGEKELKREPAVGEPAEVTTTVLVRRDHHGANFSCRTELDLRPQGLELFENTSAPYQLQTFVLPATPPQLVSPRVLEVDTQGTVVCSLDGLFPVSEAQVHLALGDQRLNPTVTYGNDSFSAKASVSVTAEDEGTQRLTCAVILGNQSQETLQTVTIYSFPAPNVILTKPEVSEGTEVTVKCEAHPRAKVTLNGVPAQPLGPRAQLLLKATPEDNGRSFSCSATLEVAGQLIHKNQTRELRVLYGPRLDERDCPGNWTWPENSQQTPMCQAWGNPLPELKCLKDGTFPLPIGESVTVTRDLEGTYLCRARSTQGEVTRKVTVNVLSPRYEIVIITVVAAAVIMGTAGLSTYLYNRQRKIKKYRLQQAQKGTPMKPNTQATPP
# [7] = test system: Plasmodium falciparum; assay: Antigametocytocidal activity against Plasmodium falciparum NF54-pfs16-[…] late (4 to 6) gametocyte assessed as viability at 120 uM after 72 hrs by MitoTracker Red CM-H2XRos/micro-plate confocal imaging system; assay type: functional; conditions: NF54, 72 h
# [8] = test system: Plasmodium falciparum; assay: Antigametocytocidal activity against Plasmodium falciparum NF54-pfs16-[…] late (4 to 6) gametocyte assessed as viability after 72 hrs by MitoTracker Red CM-H2XRos/micro-plate confocal imaging system; assay type: functional, organism-based; conditions: NF54, 72 h
# [9] = test system: Plasmodium falciparum; assay: Antigametocytocidal activity against Plasmodium falciparum NF54-pfs16-[…] late (4 to 6) gametocyte assessed as viability at 40 uM after 72 hrs by MitoTracker Red CM-H2XRos/micro-plate confocal imaging system; assay type: functional; conditions: NF54, 72 h
Structure (SMILES),IC50 [1] [nM],IC50 [2] [nM],IC50 [3] [nM],solubility at 1000 µM [4] [µM],IC50 [5] [nM],inhibition [6] [%],inhibition at 120 µM [7] [%],IC50 [8] [nM],inhibition at 40 µM [9] [%]
O=c1c(O)c(-c2ccc(O)c(O)c2)oc2c(CNCCc3ccc(F)cc3)c(O)cc(O)c12,150,290,140,136,,,,,
C[C@H]1[C@H](OC(=O)CCC(=O)O)O[C@@H]2O[C@@]3(C)CC[C@H]4[C@H](C)CC[C@@H]1[C@@]24OO3 [ARTESUNATE],,,,,3,,,,
O=C(O[C@@H]1Cc2c(O)cc(O)cc2O[C@@H]1c1cc(O)c(O)c(O)c1)c1cc(O)c(O)c(O)c1 [EPIGALOCATECHIN GALLATE],610,1400,73,,,85,,,
O=c1c(O)c(-c2ccc(O)c(O)c2)oc2c(CNCCc3ccccc3Cl)c(O)cc(O)c12,260,290,250,85,,,,,
O=c1c(O)c(-c2ccc(O)c(O)c2)oc2c(CNCc3cccc(F)c3)c(O)cc(O)c12,620,690,510,123,,,,,
O=c1c(O)c(-c2ccc(O)c(O)c2)oc2cc(O)cc(O)c12 [QUERCETIN],13000,2900,9000,44,,,,,
CCN(CC)CCCC(C)Nc1ccnc2cc(Cl)ccc12 (stereo unspecified) [CHLOROQUINE],,,,,,,100,,
COc1ccc(C[C@H](N)C(=O)N[C@H]2[C@@H](O)[C@H](n3cnc4c(N(C)C)ncnc43)O[C@@H]2CO)cc1 [PUROMYCIN],,,,,175,,,194,
O=c1c(O)c(-c2ccc(O)c(O)c2)oc2c(CNCc3ccccc3)c(O)cc(O)c12,> 2180,> 2180,> 2180,49,,,,,
"O[C@@H](c1cc(C(F)(F)F)nc2c(C(F)(F)F)cccc12)[C@H]1CCCCN1 [(S,R)-MEFLOQUINE]",77,7,,,,,,,
O=c1c(O)c(-c2ccc(O)c(O)c2)oc2c(CNCCc3c(Cl)cccc3Cl)c(O)cc(O)c12,150,230,160,199,,,,,
C[C@@H]1CC[C@H]2[C@@H](C)C(=O)O[C@@H]3O[C@@]4(C)CC[C@@H]1[C@]32OO4 [ARTEMISININ],13,7,9,,,,,,
O=c1c(O)c(-c2ccc(O)c(O)c2)oc2c(CNCc3ccco3)c(O)cc(O)c12,> 2230,> 2230,> 2230,40,,,,,
O=c1c(O)c(-c2ccc(O)c(O)c2)oc2c(CNCCc3ccc(Cl)cc3Cl)c(O)cc(O)c12,79,71,65,168,9670,,,,100
O=c1c(O)c(-c2ccc(O)c(O)c2)oc2c(CNCc3ccc(Cl)cc3)c(O)cc(O)c12,430,590,370,110,,,,,
O=c1c(O)c(-c2ccc(O)c(O)c2)oc2c(CNCCc3cccc(F)c3)c(O)cc(O)c12,88,130,69,275,,,,,
O=c1c(O)c(-c2ccc(O)c(O)c2)oc2c(CN3CCCCC3)c(O)c(CN3CCCCC3)c(O)c12,3100,1200,1700,247,,,,,
O=c1c(O)c(-c2ccc(O)c(O)c2)oc2c(CNCCc3ccc(Cl)cc3)c(O)cc(O)c12,1200,1900,830,99,,,,,
O=c1c(O)c(-c2ccc(O)c(O)c2)oc2c(CNCC3CCCO3)c(O)cc(O)c12 (stereo unspecified),> 2210,> 2210,> 2210,39,,,,,
O=c1c(O)c(-c2ccc(O)c(O)c2)oc2c(CNCCc3ccccc3F)c(O)cc(O)c12,180,240,110,95,,,,,
O=c1c(O)c(-c2ccc(O)c(O)c2)oc2c(CNCCc3cccc(Cl)c3)c(O)cc(O)c12,80,79,69,199,6790,,,,100
O=c1c(O)c(-c2ccc(O)c(O)c2)oc2c(CNCc3ccc(F)cc3)c(O)cc(O)c12,700,720,410,212,,,,,
O=c1c(O)c(-c2ccc(O)c(O)c2)oc2c(CNCCc3ccccc3)c(O)cc(O)c12,> 2120,> 2120,2110,41,,,,,
CN1CCN(Cc2c(O)cc(O)c3c(=O)c(O)c(-c4ccc(O)c(O)c4)oc23)CC1,5300,2400,2900,131,,,,,
O=c1c(O)c(-c2ccc(O)c(O)c2)oc2c(CNCc3cccc(Cl)c3)c(O)cc(O)c12,220,260,190,107,,,,,
Oc1cc(O)c2c(c1)O[C@H](c1ccc(O)c(O)c1)[C@@H](O)C2 [CIANIDANOL],5900,6000,6700,,,,,,
